# Reference: ChEMBL document CHEMBL1944521, “Amide-modified prenylcysteine based Icmt inhibitors: Structure-activity relationships, kinetic analysis and cellular characterization” (Bioorg Med Chem, 2012)
# pIC50: −log10 of the molar value. Calls of active or inactive are those of the source. The calls are words filed in the database; no cut-off is given here.
# Biological target: T1, Protein-S-isoprenylcysteine O-methyltransferase (Homo sapiens, UniProt O60725)
# Assay: Noncompetitive inhibition of His-tagged human Icmt membrane protein over-expressed in Saccharomyces cerevisiae 2766 using [14C]-SAM and N-acetyl-S-farnesyl-l-cysteine as substrate measured after 30 mins by scintillation counting
# Settings: not given
# How it was run: (§1)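 Mode of inhibition: AFC concentration varied at fixed inhibitor levels in the His-hIcmt vapor diffusion assay (14C-SAM, 30 °C, 30 min). Three trials per inhibitor concentration were averaged and plotted as Lineweaver-Burk. KIC and KIU were derived from IC50 by Cheng–Prusoff as adapted by Cer et al.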
# T1 sequence (O60725 whole entry): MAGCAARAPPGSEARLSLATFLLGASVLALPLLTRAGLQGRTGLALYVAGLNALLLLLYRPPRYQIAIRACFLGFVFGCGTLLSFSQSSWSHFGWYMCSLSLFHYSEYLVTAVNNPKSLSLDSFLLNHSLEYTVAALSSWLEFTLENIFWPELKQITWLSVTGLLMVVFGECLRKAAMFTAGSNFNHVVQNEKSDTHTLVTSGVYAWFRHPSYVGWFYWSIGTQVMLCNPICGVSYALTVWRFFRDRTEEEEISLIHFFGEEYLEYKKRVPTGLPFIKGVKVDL
row,Kiuc,Structure (SMILES)
1,4.8 µM,CC(C)=CCC/C(C)=C/CC/C(C)=C/CSC[C@H](NC(=O)c1ccccc1Oc1ccccc1)C(=O)O
2,1.9 µM,CC(C)=CC/C(=C/CSC[C@H](NC(=O)c1ccccc1Oc1ccccc1)C(=O)O)CCc1ccc(-c2ccccc2)cc1

# Biological target: T1, Protein-S-isoprenylcysteine O-methyltransferase
# Assay: Inhibition of Icmt-mediated GFP-K-Ras membrane localization in human Jurkat T cells at 10 uM after 24 hrs by fluorescent microscopic analysis
# Format: cell-based
# Settings: not given
# How it was run: (§2)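 Jurkat E6.1 cells were electroporated with 20 μg GFP-K-Ras, then treated 24 h at 37 °C with DMSO, simvastatin (20 μM) or compound (0.1, 1, 10 μM). Cells were put on polylysine coverslips, fixed in 3% formaldehyde and viewed by fluorescence microscopy. Localization was scored visually as normal, partial or complete mislocalization in random fields of 100 cells; three independent experiments.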
row,inhibition,Structure (SMILES)
1,75%,CC(C)=CC/C(=C/CSC[C@H](NC(=O)c1ccccc1Oc1ccccc1)C(=O)O)CCc1ccc(-c2ccccc2)cc1

# Biological target: T1, Protein-S-isoprenylcysteine O-methyltransferase
# Assay: Inhibition of Icmt in TCR-stimulated human Jurkat T cells assessed as inhibition of Ras-mediated Erk activation at 25 uM after 24 hrs by immunoblot analysis relative to control
# Format: cell-based
# Settings: not given
# How it was run: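 Jurkat cells were treated 24 h with compound (25 μM), vehicle or simvastatin (36.7 μM), then held with anti-CD-3ε (20 μg/mL) 15 min on ice and stimulated 10 min at 37 °C. Triton lysates were run on 6–15% gels and immunoblotted for phospho-Erk, with GAPDH as loading control. Bands were quantified by densitometry relative to control; three independent experiments.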
row,fold change (FC),Structure (SMILES)
1,3,CC(C)=CC/C(=C/CSC[C@H](NC(=O)c1ccccc1Oc1ccccc1)C(=O)O)CCc1ccc(-c2ccccc2)cc1

# Biological target: T1, Protein-S-isoprenylcysteine O-methyltransferase
# Assay: Inhibition of His-tagged human Icmt membrane protein over-expressed in Saccharomyces cerevisiae 2766 using [14C]-SAM and N-acetyl-S-farnesyl-l-cysteine as substrate measured after 30 mins by scintillation counting
# Settings: not given
row,IC50,Structure (SMILES)
1,Not Active,CC(=O)N[C@@H](CSC/C=C(\C)CC/C=C(\C)CCC=C(C)C)C(=O)O

# Same assay, conditions: read-out: IC50
row,pIC50,Structure (SMILES)
1,4.31,CC(C)=CCC/C(C)=C/CC/C(C)=C/CSC[C@H](NC(=O)c1ccccc1COCc1ccccc1)C(=O)O
2,5.17,CC(C)=CCC/C(C)=C/CC/C(C)=C/CSC[C@@H](C(=O)O)N(C)C(=O)c1ccccc1Oc1ccccc1
3,4.42,CC(C)=CCC/C(C)=C/CC/C(C)=C/CC/C(C)=C/CSC[C@H](NC(=O)c1ccccc1Oc1ccccc1)C(=O)O
4,5.21,CC(C)=CCC/C(C)=C/CC/C(C)=C/CSC[C@H](NC(=O)c1ccccc1Oc1ccccc1)C(=O)O
5,4.87,CC(C)=CCC/C(C)=C/CC/C(C)=C/CSC[C@H](NC(=O)c1ccccc1OCc1ccccc1)C(=O)O
6,5.11,CC(C)=CCC/C(C)=C/CC/C(C)=C/CSC[C@@H](NC(=O)c1ccccc1Oc1ccccc1)C(=O)O
7,4.83,CC(C)=CCC/C(C)=C/CC/C(C)=C/CSC[C@H](NC(=O)c1ccccc1Sc1ccccc1)C(=O)O
8,3.68,CCCCCCCCCCCSC[C@H](NC(=O)c1ccccc1Oc1ccccc1)C(=O)O
9,4.65,CC(C)=CCC/C(C)=C/CC/C(C)=C/CSC[C@H](NC(=O)c1cccc(Oc2ccccc2)c1)C(=O)O
10,4.20,CC(C)=CCC/C(C)=C/CC/C(C)=C/CSC[C@H](NC(=O)c1ccc(Oc2ccccc2)cc1)C(=O)O
11,5.60,CC(C)=CC/C(=C/CSC[C@H](NC(=O)c1ccccc1Oc1ccccc1)C(=O)O)CCc1ccc(-c2ccccc2)cc1
12,4.42,CC(C)=CCC/C(C)=C/CC/C(C)=C/CSC[C@H](NC(=O)c1ccccc1Cc1ccccc1)C(=O)O
13,4.12,CC(C)=CCC/C(C)=C/CC/C(C)=C/CSC[C@H](NC(=O)c1ccccc1COc1ccccc1)C(=O)O
14,4.24,CC(C)=CCC/C(C)=C/CC/C(C)=C/CSC[C@H](NC(=O)c1cccc2c1oc1ccccc12)C(=O)O

# Biological target: T1, Protein-S-isoprenylcysteine O-methyltransferase
# Assay: Inhibition of His-tagged human Icmt membrane protein over-expressed in Saccharomyces cerevisiae 2766 using [14C]-SAM and N-acetyl-S-farnesyl-l-cysteine as substrate at 10 uM preincubated on ice and measured after 30 mins by scintillation counting
# Settings: not given
row,inhibition,Structure (SMILES)
1,Active,CC(C)=CCC/C(C)=C/CC/C(C)=C/CSC[C@H](NC(=O)c1ccccc1COCc1ccccc1)C(=O)O
2,Active,CC(C)=CCC/C(C)=C/CC/C(C)=C/CSC[C@@H](C(=O)O)N(C)C(=O)c1ccccc1Oc1ccccc1
3,Active,CC(C)=CCC/C(C)=C/CC/C(C)=C/CSC[C@H](NC(=O)c1ccccc1OCc1ccccc1)C(=O)O
4,Active,CC(C)=CCC/C(C)=C/CC/C(C)=C/CSC[C@@H](NC(=O)c1ccccc1Oc1ccccc1)C(=O)O
5,Active,CC(C)=CCC/C(C)=C/CC/C(C)=C/CSC[C@H](NC(=O)c1ccccc1Sc1ccccc1)C(=O)O
6,Active,CCCCCCCCCCCSC[C@H](NC(=O)c1ccccc1Oc1ccccc1)C(=O)O
7,Active,CC(C)=CCC/C(C)=C/CC/C(C)=C/CSC[C@H](NC(=O)c1ccccc1Cc1ccccc1)C(=O)O
8,Active,CC(C)=CCC/C(C)=C/CC/C(C)=C/CSC[C@H](NC(=O)c1ccccc1COc1ccccc1)C(=O)O
9,Active,CC(C)=CCC/C(C)=C/CC/C(C)=C/CSC[C@H](NC(=O)c1cccc2c1oc1ccccc12)C(=O)O

# Biological target: T1, Protein-S-isoprenylcysteine O-methyltransferase
# Assay: Inhibition of Icmt in TCR-stimulated human Jurkat T cells assessed as inhibition of Ras activation at 25 uM after 24 hrs by immunoblot analysis
# Format: cell-based
# Settings: not given
# How it was run: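 Jurkat cells were treated 24 h with compound (25 μM), vehicle or simvastatin (36.7 μM), then held with anti-CD-3ε (20 μg/mL) 15 min on ice and stimulated 10 min at 37 °C. GTP-Ras was pulled down from NP40 lysates on GST-RBD glutathione beads (30 min, 4 °C) and immunoblotted with anti-pan-Ras. Bands were quantified by densitometry; three independent experiments.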
row,inhibition,Structure (SMILES)
1,Active,CC(C)=CC/C(=C/CSC[C@H](NC(=O)c1ccccc1Oc1ccccc1)C(=O)O)CCc1ccc(-c2ccccc2)cc1

# Biological target: T1, Protein-S-isoprenylcysteine O-methyltransferase
# Assay: Competitive inhibition of His-tagged human Icmt membrane protein over-expressed in Saccharomyces cerevisiae 2766 using [14C]-SAM and N-acetyl-S-farnesyl-l-cysteine as substrate measured after 30 mins by scintillation counting
# Settings: not given
# How it was run: as §1
row,Kic,Structure (SMILES)
1,1.4 µM,CC(C)=CCC/C(C)=C/CC/C(C)=C/CSC[C@H](NC(=O)c1ccccc1Oc1ccccc1)C(=O)O
2,0.5 µM,CC(C)=CC/C(=C/CSC[C@H](NC(=O)c1ccccc1Oc1ccccc1)C(=O)O)CCc1ccc(-c2ccccc2)cc1

# Biological target: T1, Protein-S-isoprenylcysteine O-methyltransferase
# Assay: Inhibition of Icmt-mediated GFP-K-Ras membrane localization in human Jurkat T cells at 0.1 uM after 24 hrs by fluorescent microscopic analysis
# Format: cell-based
# Settings: not given
# How it was run: as §2
row,inhibition,Structure (SMILES)
1,35%,CC(C)=CC/C(=C/CSC[C@H](NC(=O)c1ccccc1Oc1ccccc1)C(=O)O)CCc1ccc(-c2ccccc2)cc1

# Biological target: T1, Protein-S-isoprenylcysteine O-methyltransferase
# Assay: Activity at His-tagged human Icmt membrane protein over-expressed in Saccharomyces cerevisiae 2766 using [14C]-SAM as substrate at 25 uM by scintillation counting
# Settings: not given
row,Activity,Structure (SMILES)
1,inactive,CC(C)=CCC/C(C)=C/CC/C(C)=C/CSC[C@H](NC(=O)c1ccccc1COCc1ccccc1)C(=O)O
2,inactive,CC(C)=CCC/C(C)=C/CC/C(C)=C/CSC[C@@H](C(=O)O)N(C)C(=O)c1ccccc1Oc1ccccc1
3,inactive,CC(C)=CCC/C(C)=C/CC/C(C)=C/CC/C(C)=C/CSC[C@H](NC(=O)c1ccccc1Oc1ccccc1)C(=O)O
4,inactive,CC(C)=CCC/C(C)=C/CC/C(C)=C/CSC[C@H](NC(=O)c1ccccc1OCc1ccccc1)C(=O)O
5,inactive,CC(C)=CCC/C(C)=C/CC/C(C)=C/CSC[C@@H](NC(=O)c1ccccc1Oc1ccccc1)C(=O)O
6,inactive,CC(C)=CCC/C(C)=C/CC/C(C)=C/CSC[C@H](NC(=O)c1ccccc1Sc1ccccc1)C(=O)O
7,inactive,CCCCCCCCCCCSC[C@H](NC(=O)c1ccccc1Oc1ccccc1)C(=O)O
8,inactive,CC(C)=CCC/C(C)=C/CC/C(C)=C/CSC[C@H](NC(=O)c1cccc(Oc2ccccc2)c1)C(=O)O
9,inactive,CC(C)=CCC/C(C)=C/CC/C(C)=C/CSC[C@H](NC(=O)c1ccc(Oc2ccccc2)cc1)C(=O)O
10,inactive,CC(C)=CCC/C(C)=C/CC/C(C)=C/CSC[C@H](NC(=O)c1ccccc1Cc1ccccc1)C(=O)O
11,inactive,CC(C)=CCC/C(C)=C/CC/C(C)=C/CSC[C@H](NC(=O)c1ccccc1COc1ccccc1)C(=O)O
12,inactive,CC(C)=CCC/C(C)=C/CC/C(C)=C/CSC[C@H](NC(=O)c1cccc2c1oc1ccccc12)C(=O)O
